The results in this text go back to ChEMBL document CHEMBL4351001, “2-Aminoimidazole-based antagonists of the 5-HT6 receptor - A new concept in aminergic GPCR ligand design” (Eur J Med Chem, 2019).

One data set deals with hERG (KCNH2) (Homo sapiens, UniProt Q12809). Put plainly: Displacement of [3H] dofetilide from human recombinant ERG at 10^-6 M measured after 60 mins by scintillation counting method relative to control. As to conditions: probe [3H]dofetilide.
A short description of data set [1]: Solubility of compound in water. The data set is classed as physicochemical. As to conditions: water; read-out: solubility.
The test system of another data set is Rattus norvegicus. Kind of data set: Reversal of scopolamine induced cognitive impairment impairment in Sprague-Dawley rat at 1 mg/kg, po pre treated for 2 hrs followed by scopolamine addition further treated for 30 mins and measured after 1 hr by novel object recognition test. The data set is classed as functional, organism-based. In short, it runs like this: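 Male Sprague–Dawley rats (~250 g); open-field habituation 5 min 24 h before test. Compounds p.o. 120 min and scopolamine 1.25 mg/kg i.p. 30 min before 3-min familiarization trial; 3-min recognition trial 1 h later. Exploration video-tracked; discrimination index computed; one-way ANOVA with Newman–Keuls; n = 9–10 per group; mean ± SEM.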

The nature of data set [2]: in vitro. Conditions: rat, microsomes.
The nature of data set [3]: in vitro. As to conditions: rat, microsomes. This is another data set of the same source.

The source made the active and inactive calls. No cut-off for these calls is given here.

hERG (KCNH2), sequence (Q12809 whole entry): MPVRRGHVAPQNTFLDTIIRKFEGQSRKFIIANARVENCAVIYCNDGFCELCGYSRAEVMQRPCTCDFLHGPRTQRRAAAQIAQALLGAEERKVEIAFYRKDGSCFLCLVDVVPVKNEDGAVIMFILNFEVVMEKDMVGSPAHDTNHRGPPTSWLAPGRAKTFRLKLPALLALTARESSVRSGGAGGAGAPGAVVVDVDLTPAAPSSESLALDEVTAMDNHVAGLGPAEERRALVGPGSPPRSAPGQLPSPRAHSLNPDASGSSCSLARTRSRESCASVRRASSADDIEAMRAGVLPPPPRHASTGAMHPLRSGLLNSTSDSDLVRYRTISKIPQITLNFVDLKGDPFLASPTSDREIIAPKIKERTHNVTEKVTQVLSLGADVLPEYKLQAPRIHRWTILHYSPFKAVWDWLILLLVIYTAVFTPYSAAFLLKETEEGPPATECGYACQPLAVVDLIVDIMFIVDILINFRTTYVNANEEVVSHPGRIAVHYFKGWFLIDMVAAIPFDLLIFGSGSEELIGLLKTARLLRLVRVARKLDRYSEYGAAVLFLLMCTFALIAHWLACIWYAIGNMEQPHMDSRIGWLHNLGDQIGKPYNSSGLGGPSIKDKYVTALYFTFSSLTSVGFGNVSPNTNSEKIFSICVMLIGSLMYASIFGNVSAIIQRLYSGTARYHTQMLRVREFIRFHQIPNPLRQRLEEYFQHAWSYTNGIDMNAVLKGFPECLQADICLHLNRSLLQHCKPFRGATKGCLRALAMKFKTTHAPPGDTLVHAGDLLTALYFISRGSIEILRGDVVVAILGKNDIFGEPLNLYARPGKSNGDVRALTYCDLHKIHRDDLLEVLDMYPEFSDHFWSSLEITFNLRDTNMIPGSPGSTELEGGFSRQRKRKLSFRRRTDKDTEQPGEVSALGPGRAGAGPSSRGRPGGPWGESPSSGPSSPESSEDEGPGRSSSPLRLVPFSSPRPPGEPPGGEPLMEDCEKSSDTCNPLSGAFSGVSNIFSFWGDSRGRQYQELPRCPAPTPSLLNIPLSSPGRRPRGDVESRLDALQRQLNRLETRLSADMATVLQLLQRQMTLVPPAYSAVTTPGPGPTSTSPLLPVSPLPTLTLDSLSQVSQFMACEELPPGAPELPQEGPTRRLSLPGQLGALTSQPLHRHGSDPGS

Consider `CC(=O)Nc1nc(C)c(-c2cn(S(=O)(=O)c3ccccc3)c3ccccc23)[nH]1.Cl`, for which the inhibition (in general, how much of the control response was suppressed) at 1 h, 1 µM at hERG (KCNH2) stood at 2.4%. Besides, in data set [1], the solubility (commonly the concentration that dissolves in the medium under given conditions) fell in the range of 100 to 10000 µg/mL.

For `COc1cc2c(cc1OC)C(=O)C(CC1CCN(Cc3ccccc3)CC1)C2` (stereo not given) [DONEPEZIL], the outcome in the data set on Rattus norvegicus was Active. The intrinsic metabolic clearance (microsomal CLint) (in general, a measure of how fast metabolising enzymes remove a compound, apart from limits set by blood flow) in “in vitro [2]” was 17.6 µL/min/mg. For the same molecule, the half-life – broadly, how long it takes for the measured level to halve – in “in vitro [3]” turned out to be 1.32 h.
